In ChEMBL document CHEMBL1687821, “In vivo and in vitro efficacy of chloroquine against Plasmodium malariae and P. ovale in Papua, Indonesia” (Antimicrob Agents Chemother, 2011) one finds IC50 and Ratio data, which are given here for 6 molecules.

Molecules are shown by their SMILES.

The test system of the first experiment is Plasmodium ovale. Put plainly: Antimalarial activity against Plasmodium ovale trophozoite stage infected in red blood cells in presence of AB+ human serum by drug susceptibility assay. The experiment is classed as functional. Put shortly: (§1)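 Field isolates from venous blood, leukocytes removed on CF11 column. Modified WHO schizont-maturation microtest at 2% hematocrit in McCoy's 5A with 20% AB+ serum, 11 twofold dilutions (chloroquine top 5,910 nM). Candle jar, 37.5°C, 15–56 h, stopped at >40% schizonts in the drug-free control. Schizonts (≥5 chromatin dots) per 200 asexual parasites, normalized to control. IC50 from inhibitory sigmoid Emax fit. Isolates grouped by predominant stage at start.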
For the molecule `CCN(CC)CCCC(C)Nc1ccnc2cc(Cl)ccc12` (stereo not drawn) [CHLOROQUINE], the half-inhibitory concentration (IC50) (as a rule, the concentration that inhibits the measured activity by half) worked out at 23.2 nM.

For `C[C@H]1[C@H](OC(=O)CCC(=O)O)O[C@@H]2O[C@@]3(C)CC[C@H]4[C@H](C)CC[C@@H]1[C@@]24OO3` [ARTESUNATE], the IC50 came out at 1.28 nM.

Consider `Clc1ccc2c(N3CCN(CCCN4CCN(c5ccnc6cc(Cl)ccc56)CC4)CC3)ccnc2c1` [PIPERAQUINE], for which the 50% inhibitory concentration (IC50) is 7.57 nM.

A further experiment relates to Plasmodium ovale. The experiment can be described thus: Antimalarial activity against Plasmodium ovale ring stage infected in red blood cells in presence of AB+ human serum by drug susceptibility assay. It is filed as functional. The method, boiled down:
as §1
As for `CCN(CC)CCCC(C)Nc1ccnc2cc(Cl)ccc12` (stereo not drawn) [CHLOROQUINE], the IC50 came to 7.8 nM.

For the molecule `C[C@H]1[C@H](OC(=O)CCC(=O)O)O[C@@H]2O[C@@]3(C)CC[C@H]4[C@H](C)CC[C@@H]1[C@@]24OO3` [ARTESUNATE], the IC50 was 1.16 nM.

Regarding `Clc1ccc2c(N3CCN(CCCN4CCN(c5ccnc6cc(Cl)ccc56)CC4)CC3)ccnc2c1` [PIPERAQUINE], the IC50 was 10.2 nM.

Take `CCN(CC)Cc1cc(Nc2ccnc3cc(Cl)ccc23)ccc1O`: the IC50 amounted to 4.3 nM.

For `OC(c1cc(C(F)(F)F)nc2c(C(F)(F)F)cccc12)C1CCCCN1` (stereo not drawn) [MEFLOQUINE], the concentration for half-maximal inhibition (IC50) was 23.8 nM.

As for `COc1ccc2nc3cc(Cl)ccc3c(Nc3cc(CN4CCCC4)c(O)c(CN4CCCC4)c3)c2n1` [PYRONARIDINE], the IC50 turned out to be 0.72 nM.

In a further experiment the test system is Plasmodium malariae. The experiment can be described thus: Antimalarial activity against Plasmodium malariae ring stage infected in red blood cells in presence of AB+ human serum by drug susceptibility assay. The experiment is classed as functional, organism-based. Put shortly:
as §1
On to `CCN(CC)CCCC(C)Nc1ccnc2cc(Cl)ccc12` (stereo not drawn) [CHLOROQUINE], for which the IC50 is 14 nM.

For `C[C@H]1[C@H](OC(=O)CCC(=O)O)O[C@@H]2O[C@@]3(C)CC[C@H]4[C@H](C)CC[C@@H]1[C@@]24OO3` [ARTESUNATE], the IC50 worked out at 1.77 nM.

With `Clc1ccc2c(N3CCN(CCCN4CCN(c5ccnc6cc(Cl)ccc56)CC4)CC3)ccnc2c1` [PIPERAQUINE], the IC50 turned out to be 29 nM.

For the molecule `CCN(CC)Cc1cc(Nc2ccnc3cc(Cl)ccc23)ccc1O`, the IC50 stood at 21.7 nM.

On to `OC(c1cc(C(F)(F)F)nc2c(C(F)(F)F)cccc12)C1CCCCN1` (stereo not drawn) [MEFLOQUINE], for which the IC50 came to 36.8 nM.

As for `COc1ccc2nc3cc(Cl)ccc3c(Nc3cc(CN4CCCC4)c(O)c(CN4CCCC4)c3)c2n1` [PYRONARIDINE], the half-maximal inhibitory concentration (IC50) worked out at 4.1 nM.

The test system of another experiment is Plasmodium ovale. The experiment can be described thus: Antimalarial activity against Plasmodium ovale in patients assessed as parasite reduction ratio at 25 mg/kg, po after 48 hrs. It is filed as functional. Put shortly: (§2)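 Oral chloroquine tablets (150 mg base each) at 25 mg/kg over 3 days, all doses supervised; dose repeated once if vomited within 60 min. Parasitemia counted on Giemsa-stained thick films as parasites per 200 WBCs by an expert microscopist. Reduction ratio taken at 48 h.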
`CCN(CC)CCCC(C)Nc1ccnc2cc(Cl)ccc12` (stereo not drawn) [CHLOROQUINE]: the Ratio is on record as 150.

The next experiment has as its system Plasmodium malariae. Put plainly: Antimalarial activity against Plasmodium malariae in patients assessed as parasite reduction ratio at 25 mg/kg, po after 48 hrs. The experiment is classed as functional. The method, boiled down:
as §2
Consider `CCN(CC)CCCC(C)Nc1ccnc2cc(Cl)ccc12` (stereo not drawn) [CHLOROQUINE], for which the Ratio was 86.

The test system of the next experiment is Plasmodium malariae. The experiment can be described thus: Antimalarial activity against Plasmodium malariae trophozoite stage infected in red blood cells in presence of AB+ human serum by drug susceptibility assay. The experiment is classed as functional, organism-based. Put shortly:
as §1
`CCN(CC)CCCC(C)Nc1ccnc2cc(Cl)ccc12` (stereo not drawn) [CHLOROQUINE]: the IC50 turned out to be 128 nM.

`C[C@H]1[C@H](OC(=O)CCC(=O)O)O[C@@H]2O[C@@]3(C)CC[C@H]4[C@H](C)CC[C@@H]1[C@@]24OO3` [ARTESUNATE]: the IC50 came to 2.84 nM.

Turning to `Clc1ccc2c(N3CCN(CCCN4CCN(c5ccnc6cc(Cl)ccc56)CC4)CC3)ccnc2c1` [PIPERAQUINE], the IC50 came to 38.4 nM.

Turning to `CCN(CC)Cc1cc(Nc2ccnc3cc(Cl)ccc23)ccc1O`, the IC50 is 19.1 nM.

As for `OC(c1cc(C(F)(F)F)nc2c(C(F)(F)F)cccc12)C1CCCCN1` (stereo not drawn) [MEFLOQUINE], the IC50 stood at 46.9 nM.

Take `COc1ccc2nc3cc(Cl)ccc3c(Nc3cc(CN4CCCC4)c(O)c(CN4CCCC4)c3)c2n1` [PYRONARIDINE]: the IC50 came out at 7.8 nM.
